Results on twelve compounds are retold here after article PMC12650307 (RSC Advances, 2025).

Experiment [1] deals with CDK2 (Homo sapiens, UniProt P24941). The experiment can be described thus: In vitro CDK2 enzyme inhibition. In kind it is biochemical.
Experiment [2] concerns HepG2 cells. The experiment can be described thus: MTT cytotoxicity assay, HepG2. In kind it is cell-based. As to conditions: Homo sapiens, HepG2, 48 h, read-out: IC50 HepG2.
Experiment [3] has as its system MCF-7 cells. The experiment can be described thus: MTT cytotoxicity assay, MCF-7. It is filed as cell-based. The following applies: Homo sapiens, MCF7, 48 h, read-out: IC50 MCF-7.
Experiment [4] concerns MCF-7 cells. The experiment can be described thus: Cell cycle analysis. In kind it is cell-based, human. In short, it runs like this:
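MCF-7 cells were exposed for 48 h, harvested by trypsinization and washed twice in PBS. Fixed in ice-cold 60% (w/w) ethanol at 4 °C for 12 h, then rewashed in PBS. Stained 30 min in buffer with RNase and propidium iodide. Flow cytometry gave the % of cells in G1, S and G2, with untreated MCF-7 as control.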

Experiment [5] concerns MCF-7 cells. The experiment can be described thus: Annexin V-FITC/PI apoptosis assay. It is filed as cell-based, human. As to conditions: MCF-7, 48 h at IC50. In short, it runs like this:
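Treated MCF-7 cells for 48 h, then trypsinized and washed in PBS. Stained with annexin V-FITC plus propidium iodide at room temperature in the dark, per kit instructions, then read on a FACScan flow cytometer. Quadrants: upper left necrotic, upper right late apoptotic, lower right early apoptotic, lower left living. Untreated MCF-7 served as control.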

Experiment [6] has as its system Bax. The experiment can be described thus: Bax level by ELISA in treated MCF-7 cells. In kind it is cell-based, human.
For experiment [7], the system named is Bcl-2. The experiment can be described thus: Bcl-2 level by ELISA in treated MCF-7 cells. It is filed as cell-based, human. On the technique in general: ELISA stands for enzyme-linked immunosorbent assay.

Turning to `Cc1cccc(N=Nc2c(N)nn(-c3ccccn3)c2N)c1` [Compound 2, 1-(2-Pyridinyl)-4-(3-tolyldiazenyl)-1H-pyrazole-3,5-diamine], in experiment [1], the 50% inhibitory concentration (IC50) (commonly the point on the concentration scale where inhibition reaches its midpoint) was determined as 1.05 ± 0.2 µM.
In experiment [1], `CC(=O)c1ccc(N=Nc2c(N)nn(-c3ccccn3)c2N)cc1` [Compound 3, 1-(4-((3,5-Diamino-1-(2-pyridinyl)-1H-pyrazol-4-yl)diazenyl)phenyl)ethan-1-one] returned an IC50 of 1.2 ± 0.15 µM.
For the compound `Nc1nn(-c2ccccn2)c(N)c1N=Nc1ccc(S(=O)(=O)O)cc1` [Compound 4, 4-((3,5-Diamino-1-(2-pyridinyl)-1H-pyrazol-4-yl)diazenyl)benzenesulfonic acid], the results for the IC50 in experiment [1], in experiment [2] and in experiment [3] were 0.75 ± 0.05 µM, 53.8 ± 3.2 µM and 48.7 ± 2.8 µM, respectively.
For `Nc1nn(-c2ccccn2)c(N)c1N=Nc1ccc(C(=O)O)c(O)c1` [Compound 5, 4-((3,5-Diamino-1-(2-pyridinyl)-1H-pyrazol-4-yl)diazenyl)-2-hydroxybenzoic acid], the “CDK2 inhibitory activity relative to roscovitine” value in experiment [1] is on record as 2 fold. Further, the IC50 in experiment [1] was 0.56 ± 0.03 µM; in experiment [2] it was 13.1 ± 1.1 µM; in experiment [3] it was 8.03 ± 0.6 µM. Also, the “fold increase in S phase in comparison to control” value in experiment [4] (MCF-7) was found to be 1.2 fold. The “% S” value in experiment [4] (MCF-7, 48 h at its IC50, control 35.52) was 41.02%. For the same compound, in experiment [4] (MCF-7, 48 h at its IC50, control 38.02), the “% G1” value is listed as 11.98%. For the same compound, in experiment [5] (control 0.04), the Late apoptosis came out at 8.10%. The compound also returned a Necrosis in experiment [5] (control 0.18) of 0.02%. The Early apoptosis in experiment [5] (control 0.43) came out at 71.1%. The “Total (apoptosis/necrosis)” value in experiment [5] (control 0.65) came to 79.22. Besides, in experiment [6], the “Bax/Bcl-2 ratio in comparison with control” value is on record as “approximately 20 fold”. The same compound gave a Bax in experiment [6] (control 57.22 ± 0.9) of 369.15 ± 0.7 pg/mL. In addition, the “Bax FLD” value in experiment [6] (relative to control = 1) came to 6.45 fold. Also, the “decrease of anti-apoptotic Bcl-2 level in comparison with control” value in experiment [7] is on record as 3 fold. This compound also displayed a Bcl-2 in experiment [7] (control 5.31 ± 0.5) of 1.72 ± 0.08 ng/mL. Moreover, in experiment [7] (relative to control = 1), the “Bcl-2 FLD” value is given as 0.3.
On to `NC(N)=NS(=O)(=O)c1ccc(N=Nc2c(N)nn(-c3ccccn3)c2N)cc1` [Compound 6, 4-((3,5-Diamino-1-(2-pyridinyl)-1H-pyrazol-4-yl)diazenyl)-N-(diaminomethylene)benzenesulfonamide], for which the “CDK2 inhibitory activity relative to roscovitine” value in experiment [1] is reported as 2 fold. Moreover, the IC50 in experiment [1] came out at 0.46 ± 0.02 µM; in experiment [2], 22.8 ± 1.5 µM; in experiment [3], 26.1 ± 1.7 µM.
As for `Nc1nn(-c2ccccn2)c(N)c1N=Nc1ccc(N=Nc2ccccc2)cc1` [Compound 7, 4-((4-(Phenyldiazenyl)phenyl)diazenyl)-1-(2-pyridinyl)-1H-pyrazole-3,5-diamine], the 50% inhibitory concentration (IC50) is 0.77 ± 0.05 µM in experiment [1], 67.1 ± 3.5 µM in experiment [2] and 35.1 ± 2.2 µM in experiment [3].
In the case of `Nc1nn(-c2ccccn2)c(N)c1N=Nc1cc(Cl)c(Cl)cc1Cl` [Compound 8, 1-(2-Pyridinyl)-4-((2,4,5-trichlorophenyl)diazenyl)-1H-pyrazole-3,5-diamine], 1.46 ± 0.5 µM corresponded to half-maximal inhibition in experiment [1] (IC50).
Same read-out and setting: under `Nc1nn(-c2ccccn2)c(N)c1N=Nc1cccc([N+](=O)[O-])c1` [Compound 9, 4-((3-Nitrophenyl)diazenyl)-1-(2-pyridinyl)-1H-pyrazole-3,5-diamine] stands 1.5 ± 0.7 µM.
Take `COc1ccc(N=Nc2c(N)nn(-c3ccccn3)c2N)cc1` [Compound 10, 4-((4-Methoxyphenyl)diazenyl)-1-(2-pyridinyl)-1H-pyrazole-3,5-diamine]: the IC50 in experiment [1] is 0.85 ± 0.05 µM; in experiment [2], 41.6 ± 2.4 µM; in experiment [3], 15.4 ± 1.2 µM.
`Nc1nn(-c2ccccn2)c(N)c1N=Nc1ccccc1Cl` [Compound 11, 4-((2-Chlorophenyl)diazenyl)-1-(2-pyridinyl)-1H-pyrazole-3,5-diamine]: in experiment [1], the “CDK2 inhibitory activity relative to roscovitine” value worked out at 2 fold. For the same compound, the figures for the IC50 in experiment [1], in experiment [2] and in experiment [3] were 0.45 ± 0.02 µM, 74.2 ± 3.8 µM and 61.8 ± 3.4 µM, respectively.
As to `Nc1nn(-c2ccccn2)c(N)c1N=Nc1nccs1` [Compound 12, 1-(Pyridin-2-yl)-4-(thiazol-2-yldiazenyl)-1H-pyrazole-3,5-diamine], in experiment [1], the concentration for half-maximal inhibition (IC50) was determined as 1.24 ± 0.85 µM.
Take `COc1cccc2c1C(=O)c1c(O)c3c(c(O)c1C2=O)C[C@@](O)(C(=O)CO)C[C@@H]3O[C@H]1C[C@H](N)[C@H](O)[C@H](C)O1` [DOX, doxorubicin, reference compound]: in experiment [2], the IC50 was determined as 4.5 ± 0.2 µM.
